Calls of active or inactive are those of the source. The rule behind the calls is not given here.
How the values were obtained:
[1] = target: Serine/threonine-protein kinase 25 (Homo sapiens) (UniProt O00506); test: Inhibition of YSK1 Lys2 labeling site in human Huh-7 cell lysate at 1 uM by KiNativ Profiling analysis relative to control; format: subcellular
[2] = target: Serine/threonine-protein kinase Nek7 (Homo sapiens) (UniProt Q8TDX7); test: Inhibition of NEK7 Lys2 labeling site harbouring DIKPANVFITATGVVK in human Huh-7 cells at 1 uM by KiNativ Profiling analysis relative to control; format: cell-based
[3] = target: Serine/threonine-protein kinase WNK3 (Homo sapiens) (UniProt Q9BYP7); test: Inhibition of Wnk3 Lys2 labeling site in human Huh-7 cell lysate at 1 uM by KiNativ Profiling analysis relative to control; format: subcellular
[4] = target: Focal adhesion kinase 1 (Homo sapiens) (UniProt Q05397); test: Inhibition of FAK (unknown origin) at 1 uM by Ambit Kinomescan binding assay relative to control
Procedure, shortened: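 In vitro ATP-site competition binding assay against a panel of over 420 kinases (KinomeScan), with compound tested at 10 or 1 μM.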

[5] = target: T1, Phosphatidylinositol 5-phosphate 4-kinase type-2 gamma (Homo sapiens) (UniProt Q8TBX8); test: Inhibition of PIP4K2C ATP labeling site harbouring VKELPTLK in human A-375 cells at 0.05 uM by KiNativ Profiling analysis relative to control; format: cell-based
T1 sequence (whole entry): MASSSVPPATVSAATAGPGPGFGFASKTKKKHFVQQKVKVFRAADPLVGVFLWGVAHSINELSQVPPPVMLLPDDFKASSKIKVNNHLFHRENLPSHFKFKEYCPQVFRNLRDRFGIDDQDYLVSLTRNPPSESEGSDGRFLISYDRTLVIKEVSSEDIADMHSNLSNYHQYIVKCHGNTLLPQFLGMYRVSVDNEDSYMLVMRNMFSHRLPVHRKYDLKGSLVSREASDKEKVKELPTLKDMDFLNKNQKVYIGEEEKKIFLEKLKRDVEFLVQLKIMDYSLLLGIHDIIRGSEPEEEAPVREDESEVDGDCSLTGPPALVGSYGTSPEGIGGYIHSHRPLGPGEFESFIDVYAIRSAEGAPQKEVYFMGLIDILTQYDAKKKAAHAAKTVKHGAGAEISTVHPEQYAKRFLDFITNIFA

[6] = target: Hormonally up-regulated neu tumor-associated kinase (Homo sapiens) (UniProt P57058); test: Inhibition of HUNK (unknown origin) at 1 uM by Ambit Kinomescan binding assay relative to control; values are per cent of control
[7] = target: T2, Serine/threonine-protein kinase LATS1 (Homo sapiens) (UniProt O95835); test: Inhibition of LATS1 (unknown origin) at 10 uM by Ambit Kinomescan binding assay
T2 sequence (whole entry): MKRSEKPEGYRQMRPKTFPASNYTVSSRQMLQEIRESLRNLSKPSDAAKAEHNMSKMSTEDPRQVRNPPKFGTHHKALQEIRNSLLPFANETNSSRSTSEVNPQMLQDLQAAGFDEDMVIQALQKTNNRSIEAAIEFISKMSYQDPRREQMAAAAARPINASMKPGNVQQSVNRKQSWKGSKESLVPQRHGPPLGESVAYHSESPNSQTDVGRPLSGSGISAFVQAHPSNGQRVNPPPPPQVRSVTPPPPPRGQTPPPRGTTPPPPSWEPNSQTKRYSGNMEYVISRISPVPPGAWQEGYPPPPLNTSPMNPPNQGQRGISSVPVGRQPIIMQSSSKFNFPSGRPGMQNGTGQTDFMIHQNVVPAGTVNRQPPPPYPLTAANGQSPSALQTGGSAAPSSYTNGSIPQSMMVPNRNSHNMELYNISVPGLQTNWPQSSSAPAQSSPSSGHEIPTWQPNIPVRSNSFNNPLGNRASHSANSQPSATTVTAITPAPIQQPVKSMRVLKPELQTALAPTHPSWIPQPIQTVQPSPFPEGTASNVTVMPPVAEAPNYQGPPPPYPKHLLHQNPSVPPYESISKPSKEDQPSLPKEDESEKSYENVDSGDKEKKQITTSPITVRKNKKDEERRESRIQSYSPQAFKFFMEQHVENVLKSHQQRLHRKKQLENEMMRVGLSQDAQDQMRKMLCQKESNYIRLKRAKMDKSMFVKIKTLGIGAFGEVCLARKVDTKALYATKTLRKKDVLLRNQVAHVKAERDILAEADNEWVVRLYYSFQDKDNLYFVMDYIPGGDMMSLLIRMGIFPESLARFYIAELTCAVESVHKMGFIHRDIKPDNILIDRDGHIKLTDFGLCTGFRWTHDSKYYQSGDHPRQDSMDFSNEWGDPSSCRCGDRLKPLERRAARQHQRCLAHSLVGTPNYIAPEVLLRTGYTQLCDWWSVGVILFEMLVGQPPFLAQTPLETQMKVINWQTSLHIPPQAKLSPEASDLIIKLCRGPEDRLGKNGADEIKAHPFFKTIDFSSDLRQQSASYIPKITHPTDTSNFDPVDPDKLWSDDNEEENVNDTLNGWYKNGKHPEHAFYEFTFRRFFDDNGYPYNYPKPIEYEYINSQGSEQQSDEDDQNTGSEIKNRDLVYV

[8] = target: T3, Phosphatidylinositol 5-phosphate 4-kinase type-2 alpha (Homo sapiens) (UniProt P48426); test: Inhibition of PIP4K2A ATP labeling site in human A-375 cells at 0.05 uM by KiNativ Profiling analysis relative to control; format: cell-based
T3 sequence (whole entry): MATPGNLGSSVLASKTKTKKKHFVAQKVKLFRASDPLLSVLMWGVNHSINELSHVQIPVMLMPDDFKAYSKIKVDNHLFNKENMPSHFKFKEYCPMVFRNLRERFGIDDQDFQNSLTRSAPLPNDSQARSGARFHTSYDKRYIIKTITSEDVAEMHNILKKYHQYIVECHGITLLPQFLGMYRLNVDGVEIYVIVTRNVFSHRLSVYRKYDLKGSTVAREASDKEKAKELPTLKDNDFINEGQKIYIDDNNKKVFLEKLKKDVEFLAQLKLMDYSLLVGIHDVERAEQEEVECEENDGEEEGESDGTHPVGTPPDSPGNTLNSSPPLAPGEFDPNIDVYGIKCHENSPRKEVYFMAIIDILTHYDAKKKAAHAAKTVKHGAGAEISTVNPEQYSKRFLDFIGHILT

[9] = target: TRAF2 and NCK-interacting protein kinase (Homo sapiens) (UniProt Q9UKE5); test: Inhibition of TNIK (unknown origin) at 10 uM by Ambit Kinomescan binding assay relative to control; values are per cent of control
[10] = target: Non-receptor tyrosine-protein kinase TYK2 (Homo sapiens) (UniProt P29597); test: Inhibition of TYK2 domain2 ACT labeling site in human A-375 cells at 0.05 uM by KiNativ Profiling analysis relative to control; format: cell-based
[11] = target: Aurora kinase B (Homo sapiens) (UniProt Q96GD4); test: Inhibition of AURKB (unknown origin) at 10 uM by Ambit Kinomescan binding assay

Sequence of Hormonally up-regulated neu tumor-associated kinase (Homo sapiens) (P57058 whole entry): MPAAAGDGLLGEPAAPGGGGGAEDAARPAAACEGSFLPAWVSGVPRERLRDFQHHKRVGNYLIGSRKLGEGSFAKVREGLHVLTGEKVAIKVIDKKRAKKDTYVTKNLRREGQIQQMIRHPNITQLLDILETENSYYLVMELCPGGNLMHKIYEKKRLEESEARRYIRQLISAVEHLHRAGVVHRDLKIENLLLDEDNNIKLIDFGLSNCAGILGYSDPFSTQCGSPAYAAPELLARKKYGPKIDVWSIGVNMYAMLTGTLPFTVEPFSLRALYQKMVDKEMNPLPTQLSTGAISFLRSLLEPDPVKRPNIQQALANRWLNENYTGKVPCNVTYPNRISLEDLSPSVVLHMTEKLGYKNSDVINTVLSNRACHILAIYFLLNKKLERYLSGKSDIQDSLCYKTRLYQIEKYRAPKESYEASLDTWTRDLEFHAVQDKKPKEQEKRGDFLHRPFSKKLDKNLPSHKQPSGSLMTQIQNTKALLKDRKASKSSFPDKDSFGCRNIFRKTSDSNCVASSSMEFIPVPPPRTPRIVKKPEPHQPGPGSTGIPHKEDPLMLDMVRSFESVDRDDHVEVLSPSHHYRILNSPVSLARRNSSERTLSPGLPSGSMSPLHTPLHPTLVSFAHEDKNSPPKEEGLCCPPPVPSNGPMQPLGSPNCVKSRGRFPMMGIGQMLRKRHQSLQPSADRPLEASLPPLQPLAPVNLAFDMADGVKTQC
Sequence of Non-receptor tyrosine-protein kinase TYK2 (Homo sapiens) (P29597 whole entry, the tested form may be a part): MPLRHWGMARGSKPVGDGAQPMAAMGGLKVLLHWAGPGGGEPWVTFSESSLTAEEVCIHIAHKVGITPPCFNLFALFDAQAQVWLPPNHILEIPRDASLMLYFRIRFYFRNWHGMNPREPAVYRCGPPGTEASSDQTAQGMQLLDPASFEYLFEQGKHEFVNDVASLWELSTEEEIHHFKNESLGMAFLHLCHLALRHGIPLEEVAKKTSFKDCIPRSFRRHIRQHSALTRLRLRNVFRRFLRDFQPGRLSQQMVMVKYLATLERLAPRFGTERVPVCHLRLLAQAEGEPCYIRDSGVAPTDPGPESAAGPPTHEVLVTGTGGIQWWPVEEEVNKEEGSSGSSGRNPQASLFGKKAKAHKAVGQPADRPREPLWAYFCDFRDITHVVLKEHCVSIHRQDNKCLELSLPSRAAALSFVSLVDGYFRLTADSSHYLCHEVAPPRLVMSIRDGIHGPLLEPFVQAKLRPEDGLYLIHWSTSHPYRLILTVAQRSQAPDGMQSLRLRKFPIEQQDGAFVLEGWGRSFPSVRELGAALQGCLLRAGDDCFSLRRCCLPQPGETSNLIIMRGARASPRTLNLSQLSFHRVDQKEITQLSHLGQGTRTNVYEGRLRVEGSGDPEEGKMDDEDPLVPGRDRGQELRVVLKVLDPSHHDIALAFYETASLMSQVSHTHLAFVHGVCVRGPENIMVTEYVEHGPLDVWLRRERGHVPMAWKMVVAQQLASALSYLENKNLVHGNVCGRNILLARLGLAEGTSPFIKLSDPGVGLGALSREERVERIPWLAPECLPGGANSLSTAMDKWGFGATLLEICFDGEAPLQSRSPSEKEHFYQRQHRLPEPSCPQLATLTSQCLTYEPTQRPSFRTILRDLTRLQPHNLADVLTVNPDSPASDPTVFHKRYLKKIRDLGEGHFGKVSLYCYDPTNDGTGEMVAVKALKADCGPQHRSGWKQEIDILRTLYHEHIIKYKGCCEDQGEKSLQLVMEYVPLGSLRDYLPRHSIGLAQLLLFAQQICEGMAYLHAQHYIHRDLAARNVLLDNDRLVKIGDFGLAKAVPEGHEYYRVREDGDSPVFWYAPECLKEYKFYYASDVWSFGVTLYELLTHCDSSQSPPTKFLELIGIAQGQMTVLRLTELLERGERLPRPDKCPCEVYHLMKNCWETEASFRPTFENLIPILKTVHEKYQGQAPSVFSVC
Sequence of Serine/threonine-protein kinase Nek7 (Homo sapiens) (Q8TDX7 whole entry, looked up): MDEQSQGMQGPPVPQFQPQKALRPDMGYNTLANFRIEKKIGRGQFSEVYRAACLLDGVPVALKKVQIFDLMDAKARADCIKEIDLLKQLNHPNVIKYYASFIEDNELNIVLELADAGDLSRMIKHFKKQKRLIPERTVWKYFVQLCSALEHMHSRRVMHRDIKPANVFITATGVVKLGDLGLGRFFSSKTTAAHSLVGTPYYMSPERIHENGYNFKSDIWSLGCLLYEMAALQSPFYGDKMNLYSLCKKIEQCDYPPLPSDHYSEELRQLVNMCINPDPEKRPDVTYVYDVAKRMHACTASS
Sequence of Serine/threonine-protein kinase WNK3 (Homo sapiens) (Q9BYP7 whole entry): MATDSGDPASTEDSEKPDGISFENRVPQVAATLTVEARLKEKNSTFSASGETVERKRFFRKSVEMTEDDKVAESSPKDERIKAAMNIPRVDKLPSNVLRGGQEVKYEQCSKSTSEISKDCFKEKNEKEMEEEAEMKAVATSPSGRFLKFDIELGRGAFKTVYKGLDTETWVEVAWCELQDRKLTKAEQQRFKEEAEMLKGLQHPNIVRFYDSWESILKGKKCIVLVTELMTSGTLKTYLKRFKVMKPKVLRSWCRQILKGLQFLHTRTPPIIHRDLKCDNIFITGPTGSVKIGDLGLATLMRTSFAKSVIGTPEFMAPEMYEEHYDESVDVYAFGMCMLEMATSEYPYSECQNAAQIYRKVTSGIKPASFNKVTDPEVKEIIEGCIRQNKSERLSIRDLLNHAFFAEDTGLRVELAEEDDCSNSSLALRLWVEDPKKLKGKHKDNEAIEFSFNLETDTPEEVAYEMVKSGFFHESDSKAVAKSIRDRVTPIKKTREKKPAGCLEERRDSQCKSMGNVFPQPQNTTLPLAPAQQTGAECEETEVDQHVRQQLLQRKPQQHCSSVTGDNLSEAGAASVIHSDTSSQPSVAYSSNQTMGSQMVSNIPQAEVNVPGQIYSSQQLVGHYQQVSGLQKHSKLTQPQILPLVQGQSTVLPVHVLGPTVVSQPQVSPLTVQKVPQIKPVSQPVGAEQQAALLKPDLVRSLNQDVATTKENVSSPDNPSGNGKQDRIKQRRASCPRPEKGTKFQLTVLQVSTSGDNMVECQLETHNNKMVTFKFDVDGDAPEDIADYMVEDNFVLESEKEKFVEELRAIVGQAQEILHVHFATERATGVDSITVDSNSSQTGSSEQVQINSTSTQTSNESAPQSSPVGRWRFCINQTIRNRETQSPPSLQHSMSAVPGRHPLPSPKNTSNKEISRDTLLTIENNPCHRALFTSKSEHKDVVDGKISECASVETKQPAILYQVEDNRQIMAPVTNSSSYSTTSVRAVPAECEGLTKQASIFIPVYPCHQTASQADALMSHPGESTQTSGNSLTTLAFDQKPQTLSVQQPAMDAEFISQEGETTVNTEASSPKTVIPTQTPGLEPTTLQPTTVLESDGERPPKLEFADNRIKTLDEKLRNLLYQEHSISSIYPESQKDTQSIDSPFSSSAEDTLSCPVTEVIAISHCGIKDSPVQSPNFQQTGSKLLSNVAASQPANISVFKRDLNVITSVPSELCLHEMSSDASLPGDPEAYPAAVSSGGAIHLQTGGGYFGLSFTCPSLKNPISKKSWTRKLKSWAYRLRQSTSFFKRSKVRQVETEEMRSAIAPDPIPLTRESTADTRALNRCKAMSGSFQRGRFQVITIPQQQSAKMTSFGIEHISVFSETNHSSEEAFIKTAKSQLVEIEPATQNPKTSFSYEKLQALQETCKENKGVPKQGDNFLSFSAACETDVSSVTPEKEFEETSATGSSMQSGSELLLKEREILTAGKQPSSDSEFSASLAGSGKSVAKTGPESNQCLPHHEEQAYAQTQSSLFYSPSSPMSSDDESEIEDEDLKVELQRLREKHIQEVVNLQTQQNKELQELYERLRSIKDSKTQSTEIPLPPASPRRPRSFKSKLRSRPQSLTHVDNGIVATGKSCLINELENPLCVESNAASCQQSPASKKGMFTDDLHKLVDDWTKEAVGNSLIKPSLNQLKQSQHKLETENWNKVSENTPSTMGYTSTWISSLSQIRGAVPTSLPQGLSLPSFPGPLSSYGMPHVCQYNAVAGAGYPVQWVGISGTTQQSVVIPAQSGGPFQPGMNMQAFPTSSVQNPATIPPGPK
Sequence of Focal adhesion kinase 1 (Homo sapiens) (Q05397 2-1052 limits assumed): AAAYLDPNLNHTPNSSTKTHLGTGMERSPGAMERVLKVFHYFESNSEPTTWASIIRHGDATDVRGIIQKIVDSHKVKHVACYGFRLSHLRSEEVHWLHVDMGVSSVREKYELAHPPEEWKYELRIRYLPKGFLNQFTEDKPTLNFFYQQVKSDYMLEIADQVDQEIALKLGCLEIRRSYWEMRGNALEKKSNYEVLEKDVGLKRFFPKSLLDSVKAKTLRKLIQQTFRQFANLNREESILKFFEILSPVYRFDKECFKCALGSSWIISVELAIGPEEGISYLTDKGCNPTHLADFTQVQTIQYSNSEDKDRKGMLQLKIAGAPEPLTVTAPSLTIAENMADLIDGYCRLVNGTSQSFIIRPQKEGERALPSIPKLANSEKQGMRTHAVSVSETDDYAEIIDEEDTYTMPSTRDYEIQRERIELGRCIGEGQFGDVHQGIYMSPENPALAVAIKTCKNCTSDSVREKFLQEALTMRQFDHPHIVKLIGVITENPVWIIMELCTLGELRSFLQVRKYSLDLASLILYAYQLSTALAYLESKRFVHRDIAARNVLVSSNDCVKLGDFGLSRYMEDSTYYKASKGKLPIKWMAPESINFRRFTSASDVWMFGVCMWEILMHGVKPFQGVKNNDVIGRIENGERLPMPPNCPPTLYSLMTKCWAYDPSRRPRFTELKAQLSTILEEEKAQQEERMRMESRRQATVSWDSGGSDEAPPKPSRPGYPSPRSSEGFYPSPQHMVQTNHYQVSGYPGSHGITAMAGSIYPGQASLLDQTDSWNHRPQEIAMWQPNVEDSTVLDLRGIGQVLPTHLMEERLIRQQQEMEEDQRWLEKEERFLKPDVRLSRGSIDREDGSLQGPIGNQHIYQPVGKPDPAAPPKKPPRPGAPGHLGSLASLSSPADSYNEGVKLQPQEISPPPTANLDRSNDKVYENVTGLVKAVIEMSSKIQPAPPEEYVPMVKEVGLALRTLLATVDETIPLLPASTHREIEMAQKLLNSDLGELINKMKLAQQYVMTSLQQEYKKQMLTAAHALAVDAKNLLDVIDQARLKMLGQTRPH

`CNc1cc(Oc2cc(C(=O)Nc3cc(N4CCN(C)CC4)cc(C(F)(F)F)c3)ccc2C)ncn1` gave an inhibition [1] of -0.3%, an inhibition [2] of -2.7% and an inhibition [3] of 2.7%.

`CCN1CCN(Cc2ccc(NC(=O)c3ccc(C)c(/C=C/c4cnc5[nH]ccc5c4OC)c3)cc2C(F)(F)F)CC1` gave an inhibition [4] of 84%, an inhibition [5] of -8.6% and a residual activity [6] of 57%.

In the case of `CCN1CCN(Cc2ccc(NC(=O)c3ccc(C)c(Oc4ccnc5[nH]ccc45)c3)cc2C(F)(F)F)CC1`, the inhibition [7] is reported as “inactive”, the inhibition [8] is reported as 13.2% and the residual activity [9] is reported as 8.2%. For the same molecule, the inhibition [10] was -4.4% and the inhibition [11] was “inactive”.

— ChEMBL document CHEMBL5696442, “Discovery of type II inhibitors of TGFβ-activated kinase 1 (TAK1) and mitogen-activated protein kinase kinase kinase kinase 2 (MAP4K2)” (J Med Chem, 2015)
